Columns and labels:
Format in all cases: functional
[1] = system: Human immunodeficiency virus 1; assay: Antiviral activity against HIV1 with RT connection domain T369I mutant transfected in HEK293 cells assessed as inhibition of viral replication relative to HIV1 NL4-3
How it was run: (§1)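 Single-replication-cycle (PhenoSense) assay. Site-directed mutant RT pseudoviruses were made by cotransfecting 293 cells with RTV plasmid plus an amphotropic MLV Env plasmid, harvested at 48 h, and used to infect fresh 293 cells. Serial drug dilutions were added before infection. Luciferase was read ~72 h post-infection, % inhibition was computed, and EC50 was taken from the curves. Values are fold change versus NL4-3 reference run in the same experiment.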

[2] = system: Human immunodeficiency virus 1; assay: Antiviral activity against HIV1 with RT connection domain G190S/T369I/N348I mutant transfected in HEK293 cells assessed as inhibition of viral replication relative to HIV1 NL4-3; how it was run: as §1
[3] = system: Human immunodeficiency virus 1; assay: Antiviral activity against HIV1 with RT connection domain L100I/T369I/N348I mutant transfected in HEK293 cells assessed as inhibition of viral replication relative to HIV1 NL4-3; how it was run: as §1
[4] = system: Human immunodeficiency virus 1; assay: Antiviral activity against HIV1 with RT connection domain L100I/T369I mutant transfected in HEK293 cells assessed as inhibition of viral replication relative to HIV1 NL4-3; how it was run: as §1
[5] = system: Human immunodeficiency virus 1; assay: Antiviral activity against HIV1 with RT connection domain K103N/N348I mutant transfected in HEK293 cells assessed as inhibition of viral replication relative to HIV1 NL4-3; how it was run: as §1
[6] = system: Human immunodeficiency virus 1; assay: Antiviral activity against HIV1 with RT connection domain K103N/T369I mutant transfected in HEK293 cells assessed as inhibition of viral replication relative to HIV1 NL4-3; how it was run: as §1
[7] = system: Human immunodeficiency virus 1; assay: Antiviral activity against HIV1 with RT connection domain K103N/T369I/N348I mutant transfected in HEK293 cells assessed as inhibition of viral replication relative to HIV1 NL4-3; how it was run: as §1
[8] = system: Human immunodeficiency virus 1; assay: Antiviral activity against HIV1 with RT connection domain T369V mutant transfected in HEK293 cells assessed as inhibition of viral replication relative to HIV1 NL4-3; how it was run: as §1
[9] = system: Human immunodeficiency virus 1; assay: Antiviral activity against HIV1 with RT connection domain L100I/N348I mutant transfected in HEK293 cells assessed as inhibition of viral replication relative to HIV1 NL4-3; how it was run: as §1
[10] = system: Human immunodeficiency virus 1; assay: Antiviral activity against HIV1 with RT connection domain K103N mutant transfected in HEK293 cells assessed as inhibition of viral replication relative to HIV1 NL4-3; how it was run: as §1
[11] = system: Human immunodeficiency virus 1; assay: Antiviral activity against HIV1 with RT connection domain Y181C/T369I mutant transfected in HEK293 cells assessed as inhibition of viral replication relative to HIV1 NL4-3; how it was run: as §1
[12] = system: Human immunodeficiency virus 1; assay: Antiviral activity against HIV1 with RT connection domain G190A mutant transfected in HEK293 cells assessed as inhibition of viral replication relative to HIV1 NL4-3; how it was run: as §1
[13] = system: Human immunodeficiency virus 1; assay: Antiviral activity against HIV1 with RT connection domain G190A/N348Ib mutant transfected in HEK293 cells assessed as inhibition of viral replication relative to HIV1 NL4-3; how it was run: as §1
[14] = system: Human immunodeficiency virus 1; assay: Antiviral activity against HIV1 with RT connection domain G190S/N348I mutant transfected in HEK293 cells assessed as inhibition of viral replication relative to HIV1 NL4-3; how it was run: as §1
[15] = system: Human immunodeficiency virus 1; assay: Antiviral activity against HIV1 with RT connection domain G190S/T369I mutant transfected in HEK293 cells assessed as inhibition of viral replication relative to HIV1 NL4-3; how it was run: as §1
[16] = system: Human immunodeficiency virus 1; assay: Antiviral activity against HIV1 with RT connection domain Y181C mutant transfected in HEK293 cells assessed as inhibition of viral replication relative to HIV1 NL4-3; how it was run: as §1
[17] = system: Human immunodeficiency virus 1; assay: Antiviral activity against HIV1 with RT connection domain Y181C/T369I/N348I mutant transfected in HEK293 cells assessed as inhibition of viral replication relative to HIV1 NL4-3; how it was run: as §1
[18] = system: Human immunodeficiency virus 1; assay: Antiviral activity against HIV1 with RT connection domain G190A/T369I/N348I mutant transfected in HEK293 cells assessed as inhibition of viral replication relative to HIV1 NL4-3; how it was run: as §1
[19] = system: Human immunodeficiency virus 1; assay: Antiviral activity against HIV1 with RT connection domain Y181C/N348I mutant transfected in HEK293 cells assessed as inhibition of viral replication relative to HIV1 NL4-3; how it was run: as §1
[20] = system: Human immunodeficiency virus 1; assay: Antiviral activity against HIV1 with RT connection domain G190S mutant transfected in HEK293 cells assessed as inhibition of viral replication relative to HIV1 NL4-3; how it was run: as §1
[21] = system: Human immunodeficiency virus 1; assay: Antiviral activity against HIV1 with RT connection domain N348I mutant transfected in HEK293 cells assessed as inhibition of viral replication relative to HIV1 NL4-3; how it was run: as §1
[22] = system: Human immunodeficiency virus 1; assay: Antiviral activity against HIV1 with RT connection domain G190A/T369I mutant transfected in HEK293 cells assessed as inhibition of viral replication relative to HIV1 NL4-3; how it was run: as §1
[23] = system: Human immunodeficiency virus 1; assay: Antiviral activity against HIV1 with RT connection domain L100I mutant transfected in HEK293 cells assessed as inhibition of viral replication relative to HIV1 NL4-3; how it was run: as §1
[24] = system: Human immunodeficiency virus 1; assay: Antiviral activity against HIV1 with RT connection domain T369I/N348I mutant transfected in HEK293 cells assessed as inhibition of viral replication relative to HIV1 NL4-3; how it was run: as §1

Row | SMILES | fold change (FC) [1] | fold change (FC) [2] | fold change (FC) [3] | fold change (FC) [4] | fold change (FC) [5] | fold change (FC) [6] | fold change (FC) [7] | fold change (FC) [8] | fold change (FC) [9] | fold change (FC) [10] | fold change (FC) [11] | fold change (FC) [12] | fold change (FC) [13] | fold change (FC) [14] | fold change (FC) [15] | fold change (FC) [16] | fold change (FC) [17] | fold change (FC) [18] | fold change (FC) [19] | fold change (FC) [20] | further results
1 | CC(C)Nc1cccnc1N1CCN(C(=O)c2cc3cc(NS(C)(=O)=O)ccc3[nH]2)CC1 [DELAVIRDINE] | 5.2 | 6.9 | >250 | 49.7 | >250 | >250 | >250 | 5.5 | 90.7 | 75.7 | >250 | 0.3 | 1.1 | 0.9 | 0.6 | 44.7 | >250 | 5.9 | >250 | 0.3 | fold change (FC) [21]: 3.4; fold change (FC) [22]: 1.2; fold change (FC) [23]: 34; fold change (FC) [24]: 29.8
2 | O=C1Nc2ccc(Cl)cc2[C@@](C#CC2CC2)(C(F)(F)F)O1 [EFAVIRENZ] | 2.4 | >700 | 137.7 | 13.6 | 115 | 164.1 | >700 | 3.1 | 16 | 21.3 | 4 | 5.2 | 26 | >700 | >700 | 1.7 | 17 | >700 | 3.2 | 63 | fold change (FC) [21]: 1.9; fold change (FC) [22]: 33.7; fold change (FC) [23]: 9; fold change (FC) [24]: 8.1
3 | Cc1ccnc2c1NC(=O)c1cccnc1N2C1CC1 [NEVIRAPINE] | 8.4 | >400 | 56.3 | 4.8 | >400 | >400 | >400 | 9.2 | 5.3 | 81 | >400 | 127.7 | >400 | >400 | >400 | 317 | >400 | >400 | >400 | 145 | fold change (FC) [21]: 4.1; fold change (FC) [22]: >400; fold change (FC) [23]: 2.1; fold change (FC) [24]: 58.6
4 | Cc1cn([C@H]2C[C@H](N=[N+]=[N-])[C@@H](CO)O2)c(=O)[nH]c1=O [ZIDOVUDINE] | 2.7 | 5.8 | 0.5 | 0.2 | 2.6 | 2.3 | 7.9 | 2.1 | 0.3 | 1.1 | 0.9 | 1.1 | 2 | 1.7 | 0.7 | 0.3 | 2.2 | 4.2 | 0.7 | 0.8 | fold change (FC) [21]: 2.4; fold change (FC) [22]: 1.7; fold change (FC) [23]: 0.1; fold change (FC) [24]: 5.4
